The nature of the series: Metabolic stability in mouse microsomes assessed as decrease in parent compound level after 30 mins by LC/MS. Conditions: read-out: Activity. Format: ADME, Microsome. An outline of the steps:
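Compounds were incubated with mouse liver microsomes supplemented with UDP-glucuronosyltransferase, covering primary and secondary metabolism. Turnover was expressed as % of parent metabolized at 30 min.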
Regarding `COc1cc2nc(-c3cc(F)ccc3O)nc(N[C@@H]3CNC[C@H]3C(C)(C)O)c2cc1OC`, the metabolised at 0.5 h is 23%.

Take `Oc1ccc(F)cc1-c1nc(N[C@H]2CCNC2)c2ccccc2n1`: the metabolised at 0.5 h worked out at 27%.

Take `CC(C)(O)[C@@H]1CNC[C@H]1Nc1nc(-c2cc(-c3cc[nH]n3)ccc2O)nc2ccccc12`: the metabolised at 0.5 h is 22%.

Consider `Oc1ccccc1-c1nc(N[C@H]2CCNC2)c2ccccc2n1`, for which the metabolised at 0.5 h was 25%.

Turning to `COCCOc1ccc2c(N[C@H]3CCNC3)nc(-c3cc(F)ccc3O)nc2c1`, the metabolised at 0.5 h came out at 25%.

In the case of `Oc1ccc(-c2cc[nH]n2)cc1-c1nc(N[C@H]2CCNC2)c2ccccc2n1`, the metabolised at 0.5 h came out at 27%.

(Values after ChEMBL document CHEMBL1649416, “Structure-based design of potent and selective 2-(quinazolin-2-yl)phenol inhibitors of checkpoint kinase 2” (J Med Chem, 2011).)
